According to ChEMBL document CHEMBL1127536, “2-Azetidinones as inhibitors of cholesterol absorption” (J Med Chem, 1994):

Key:
Cricetinae gen. sp. [1] = assay: Effective dose evaluated in hamster cholesterol absorption assay; assay type: functional
Outline: (§1)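 Hamsters fed cholesterol for 1 week while dosed daily (mg/kg/day). Liver was Folch-extracted and neutral lipids were analysed by HPLC, giving the reduction in hepatic cholesteryl ester rise as the absorption marker. ED50 was taken from dose-response curves.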

Cricetinae gen. sp. [2] = assay: Percent reduction in plasma cholesterol was evaluated by hamster cholesterol absorption assay at the particular dose of 10 (mg/kg/day); assay type: functional, Cricetulus griseus
Outline: (§2)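 Hamsters fed cholesterol for 1 week while dosed daily (mg/kg/day). Read-out was inhibition of the rise in plasma cholesterol, measured by a cholesterol oxidase kit method.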

Cricetinae gen. sp. [3] = assay: Percent reduction in plasma cholesterol was evaluated by hamster cholesterol absorption assay at the particular dose of 50 (mg/kg/day); assay type: functional, Cricetulus griseus; outline: as §2
Cricetinae gen. sp. [4] = assay: Percent reduction of hepatic cholesteryl esters was evaluated by hamster cholesterol absorption assay at the particular dose of 10 (mg/kg/day); assay type: functional, Cricetulus griseus; outline: as §1
Cricetinae gen. sp. [5] = assay: Percent reduction of hepatic cholesteryl esters was evaluated by hamster cholesterol absorption assay at the particular dose of 50 (mg/kg/day); assay type: functional, Cricetulus griseus; outline: as §1
[6] = molecular target: T1, Sterol O-acyltransferase 1 (Rattus norvegicus) (UniProt O70536); assay: Inhibition of Acyl coenzyme A:cholesterol acyltransferase in microsomal ACAT assay at 10 uM
T1 sequence (whole entry): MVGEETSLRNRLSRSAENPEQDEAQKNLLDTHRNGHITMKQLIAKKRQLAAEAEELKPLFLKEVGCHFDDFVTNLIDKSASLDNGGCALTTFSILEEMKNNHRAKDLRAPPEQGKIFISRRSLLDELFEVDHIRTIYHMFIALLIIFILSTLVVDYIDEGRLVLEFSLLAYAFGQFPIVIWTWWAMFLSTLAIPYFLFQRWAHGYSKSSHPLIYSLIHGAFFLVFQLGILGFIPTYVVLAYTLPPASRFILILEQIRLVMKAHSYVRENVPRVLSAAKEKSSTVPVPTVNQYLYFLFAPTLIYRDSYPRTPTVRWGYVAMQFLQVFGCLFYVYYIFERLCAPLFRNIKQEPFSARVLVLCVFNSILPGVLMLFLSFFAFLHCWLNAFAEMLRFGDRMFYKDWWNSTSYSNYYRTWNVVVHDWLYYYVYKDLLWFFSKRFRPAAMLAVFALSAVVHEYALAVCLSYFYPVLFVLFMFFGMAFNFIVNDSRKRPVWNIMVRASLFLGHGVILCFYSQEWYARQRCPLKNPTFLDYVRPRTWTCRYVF
Outline: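 Rat hepatic microsomes (12.5 μg protein) with 90 µM fatty-acid-free BSA in 0.1 M potassium phosphate, 2 mM DTT, pH 7.4. Compound added from DMSO stocks and preincubated 15 min at 37 °C. Reaction started with [³H]-oleoyl-CoA (10 μM final) and run 15 min at 37 °C. Aliquot spotted on silica TLC, developed, and radioactivity in the cholesteryl oleate band counted by scintillation.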

[7] = molecular target: T2, Sterol O-acyltransferase 1 (Rattus norvegicus, UniProt O70536); assay: Concentration required for 50% inhibition of Acyl coenzyme A:cholesterol acyltransferase activity using microsomal ACAT assay
T2 sequence (O70536 whole entry): T1 sequence (whole entry)

Cricetinae gen. sp. [8] = assay: Percent reduction in plasma cholesterol was evaluated by hamster cholesterol absorption assay at the particular dose of 100 (mg/kg/day); assay type: functional, Cricetulus griseus; outline: as §2
Cricetinae gen. sp. [9] = assay: Percent reduction of hepatic cholesteryl esters was evaluated by hamster cholesterol absorption assay at the particular dose of 100 (mg/kg/day); assay type: functional, Cricetulus griseus; outline: as §1
Cricetinae gen. sp. [10] = assay: Percent reduction in plasma cholesterol was evaluated by hamster cholesterol absorption assay at the particular dose of 50(mg/kg/day); assay type: functional, Cricetulus griseus; outline: as §2
[11] = Cricetinae gen. sp., read-out: ED50

Structure (SMILES)	Reduction (Cricetinae gen. sp. [2]) [%]	Reduction (Cricetinae gen. sp. [3]) [%]	Reduction (Cricetinae gen. sp. [4]) [%]	Reduction (Cricetinae gen. sp. [5]) [%]	inhibition ([6]; 10 uM) [%]	other results
COc1ccc([C@@H]2[C@@H](CCCc3ccccc3)C(=O)N2c2ccc(OC)cc2)cc1 [SCH-48461]	43	10	93	0		ED50 (Cricetinae gen. sp. [1]): 2.2 mg/kg/day
CCCCCCCCCCC(C)(C)C(=O)Nc1c(OC)cc(OC)cc1OC [CL-976]	0		33		72	ED50 (Cricetinae gen. sp. [1]; [11]): 16 mg/kg/day
COc1cc(OC)c(N2C(=O)[C@@H](CCCc3ccccc3)[C@H]2c2ccccc2)c(OC)c1		0		-20	61	
CC[C@]1(CCCc2ccccc2)CN(c2ccc(OC)cc2)C1=O		10		0		
COc1ccc([C@@H]2[C@@H](CCCc3ccccc3)C(=O)N2c2ccc(OC)cc2)cc1 (racemic) [SCH-48461]	21		60			ED50 (Cricetinae gen. sp. [1]): 7.1 mg/kg/day
COc1ccc(N2C(=O)[C@@](CCCc3ccccc3)(c3ccccc3)[C@H]2c2ccccc2)cc1		11		16	84	IC50 [7]: 6 µM
COc1ccc(N2C(=O)[C@@](C(=O)Cc3ccccc3)(c3ccccc3)[C@H]2c2ccccc2)cc1						inhibition ([6]; 25 uM, in the assay text read “at 25 uM” for “at 10 uM”): 83%; Reduction (Cricetinae gen. sp. [8]): 10%; Reduction (Cricetinae gen. sp. [9]): 26%
CC[C@@]1(CCCc2ccccc2)C(=O)N(c2c(OC)cc(OC)cc2OC)[C@@H]1c1ccccc1		0		31	82	
COc1ccc([C@@H]2[C@H](CCCc3ccccc3)C(=O)N2c2ccc(OC)cc2)cc1	17		55			ED50 (Cricetinae gen. sp. [1]; [11]): 11.5 mg/kg/day
COc1ccc(N2C(=O)[C@@H](CCCc3ccccc3)[C@H]2c2ccccc2)cc1				0	28	Reduction (Cricetinae gen. sp. [10]): 0%
CC[C@]1(CCCc2ccccc2)CN(c2c(OC)cc(OC)cc2OC)C1=O				-29	38	Reduction (Cricetinae gen. sp. [10]): 7%
CC[C@]1(CCCc2ccccc2)C(=O)N(c2ccc(OC)cc2)[C@@H]1c1ccccc1		12		29	33	
CC[C@]1(CCCc2ccccc2)C(=O)N(c2c(OC)cc(OC)cc2OC)[C@@H]1c1ccccc1		0		0	42	
